The source made the active and inactive calls. The calls are words filed in the database; no cut-off is given here.
Key:
[1] = target: T1, Mitogen-activated protein kinase kinase kinase 7 (Homo sapiens, UniProt O43318); assay: Inhibition of TAK1 (unknown origin) by LanthaScreen assay
T1 sequence (O43318 whole entry): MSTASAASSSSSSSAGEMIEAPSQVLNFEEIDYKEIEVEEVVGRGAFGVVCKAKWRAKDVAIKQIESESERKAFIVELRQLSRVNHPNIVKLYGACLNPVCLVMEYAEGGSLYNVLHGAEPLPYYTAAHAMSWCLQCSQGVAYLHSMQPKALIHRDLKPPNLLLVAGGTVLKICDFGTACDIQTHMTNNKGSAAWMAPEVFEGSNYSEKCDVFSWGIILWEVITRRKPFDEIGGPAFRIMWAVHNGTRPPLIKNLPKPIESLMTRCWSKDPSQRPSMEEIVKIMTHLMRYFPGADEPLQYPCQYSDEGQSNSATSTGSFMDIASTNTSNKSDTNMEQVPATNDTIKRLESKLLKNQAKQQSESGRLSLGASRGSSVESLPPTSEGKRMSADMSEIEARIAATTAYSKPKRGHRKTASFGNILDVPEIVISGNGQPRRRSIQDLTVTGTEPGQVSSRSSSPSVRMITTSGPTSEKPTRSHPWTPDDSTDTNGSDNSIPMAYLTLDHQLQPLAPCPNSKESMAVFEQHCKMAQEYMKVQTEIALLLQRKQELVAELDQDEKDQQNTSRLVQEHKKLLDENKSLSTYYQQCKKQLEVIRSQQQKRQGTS

[2] = tested on: ASPC1; assay: Antiproliferative activity against human AsPC1 cells harboring KRAS G12D mutant after 72 hrs by CellTiter-Glo assay; type: functional, cell-based; conditions: ASPC1, 72 h
[3] = Antiproliferative activity against human URMC6 cells harboring wild type KRAS after 72 hrs by CellTiter-Glo assay; type: functional, cell-based
[4] = tested on: PANC-1; assay: Antiproliferative activity against human PANC1 cells harboring KRAS G12D mutant after 72 hrs by CellTiter-Glo assay; type: functional, cell-based; conditions: PANC-1, 72 h
[5] = tested on: BaF3; assay: Antiproliferative activity against mouse BA/F3 cells harboring KRAS G12D mutant after 72 hrs in presence of IL-3 by CellTiter-Glo assay; type: functional, cell-based; conditions: BaF3, 72 h
[6] = tested on: SW-620; assay: Antiproliferative activity against human SW620 cells harboring KRAS G12V mutant after 72 hrs by CellTiter-Glo assay; type: functional, cell-based; conditions: SW-620, 72 h
[7] = Antiproliferative activity against human SW156 cells harboring wild type KRAS after 72 hrs by CellTiter-Glo assay; type: functional, cell-based
[8] = tested on: SK-CO-1; assay: Antiproliferative activity against human SKCO1 cells harboring KRAS G12V mutant after 72 hrs by CellTiter-Glo assay; type: functional, cell-based; conditions: SK-CO-1, 72 h
[9] = target: T2, Mitogen-activated protein kinase kinase kinase 7 (Homo sapiens) (UniProt O43318); assay: Inhibition of biotin-labeled N-(2-(2-(2-(2-(4-(4-((4-((2-Acrylamidophenyl)amino)-5-chloropyrimidin-2-yl)amino)phenyl)piperazin-1-yl)ethoxy)ethoxy)ethoxy)ethyl)-5-((3aS,4S,6aR)-2-oxohexahydro-1H-thieno[3,4-d]imidazol-4-yl)pentanamide probe binding to TAK1 in human NCI-H358 cells at 10 uM after 6 hrs by immunoblot based competitive pull down assay; type: cell-based
T2 sequence (whole entry): T1 sequence (O43318 whole entry)
How it was run: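 H358 cells given 1 or 10 μM compound for 6 h, medium removed, cells rinsed twice with cold PBS and lysed in MPER buffer. Lysates incubated overnight at 4 °C with 1 μM biotinylated covalent probe, captured on streptavidin beads, and TAK1 recovery assessed by immunoblotting with anti-TAK1 antibody.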

[10] = tested on: BaF3; assay: Antiproliferative activity against mouse BA/F3 cells harboring KRAS G12D mutant after 72 hrs by CellTiter-Glo assay; type: functional, cell-based; conditions: BaF3, 72 h
[11] = tested on: NCI-H23; assay: Antiproliferative activity against human NCI-H23 cells harboring KRAS G12C mutant after 72 hrs by CellTiter-Glo assay; type: functional, cell-based; conditions: NCI-H23, 72 h
How it was run: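 NCI-H23 or NCI-H358 cells seeded at 2000 cells/well and grown 48 h before drug. Varying doses were added and cells incubated 72 h. Viability was read as CellTiter-Glo luminescence, and growth-inhibition IC50 was calculated from dose-response curves.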

[12] = tested on: BaF3; assay: Antiproliferative activity against mouse BA/F3 cells after 72 hrs by CellTiter-Glo assay; type: cell-based; conditions: BaF3, 72 h
[13] = tested on: BaF3; assay: Antiproliferative activity against mouse BA/F3 cells harboring NRAS G12D mutant after 72 hrs by CellTiter-Glo assay; type: functional, cell-based; conditions: BaF3, 72 h
How it was run: (§1)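 Ba/F3 parental or RAS-transformed cells were seeded at 1000 viable cells/well, without or with IL-3 as the line states, at 37 °C and 5% CO2. After 4 h, nine four-fold serial dilutions were added in triplicate (final 0.5–30,000 nM, 0.3% DMSO). DMSO wells served as 100% viability.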

[14] = tested on: BaF3; assay: Antiproliferative activity against mouse BA/F3 cells harboring NRAS G12D mutant after 72 hrs in presence of IL-3 by CellTiter-Glo assay; type: functional, cell-based; conditions: BaF3, 72 h; how it was run: as §1
[15] = tested on: U-937; assay: Antiproliferative activity against human U937 cells at […] to […] nM after 72 hrs by CellTiter-Glo assay; type: functional, cell-based
[16] = tested on: MOLM-14; assay: Antiproliferative activity against human MOLM14 cells harboring FLT3-ITD mutant at […] to […] nM after 72 hrs by CellTiter-Glo assay; type: functional, cell-based
[17] = tested on: HEL; assay: Antiproliferative activity against human HEL cells at […] to […] nM after 72 hrs by CellTiter-Glo assay; type: functional, cell-based
[18] = tested on: NALM-6; assay: Antiproliferative activity against human NALM6 cells harboring NARS A146T mutant at […] to […] nM after 72 hrs by CellTiter-Glo assay; type: functional, cell-based

Row | Compound | IC50 [1] [nM] | IC50 [5] [nM] | IC50 [10] [nM] | IC50 [12] [nM] | further results
1 | CC(C)Nc1cc(-c2c[nH]c(C(=O)N[C@H](CO)c3cccc(Cl)c3)c2)c(Cl)cn1 [ULIXERTINIB] |  | 8610 | 468 | 2230 | IC50 [11]: 1000 nM; IC50 [2]: 849 nM; IC50 [6]: 499 nM; IC50 [7]: 1240 nM; IC50 [8]: 356 nM
2 | C=CC(=O)Nc1ccccc1Oc1nc(Nc2cnn(C)c2)ncc1Cl | 7.3 | 859 | 308 | 2940 | IC50 [13]: 179 nM; IC50 [14]: 1020 nM
3 | C=CC(=O)Oc1ccccc1Nc1nc(Nc2ccc(N3CCOCC3)cc2)ncc1Cl | 4.4 | 745 | 56 | 423 | Activity [15]: Active; Activity [16]: Active; Activity [17]: inactive; IC50 [13]: 47 nM; Activity [18]: inactive; IC50 [14]: 390 nM
4 | C=CC(=O)Nc1ccccc1Oc1nc(Nc2cnn(C(F)F)c2)ncc1Cl | 7 | 414 | 67 | 539 | Activity [15]: Active; Activity [16]: Active; Activity [17]: inactive; IC50 [13]: 92 nM; Activity [18]: inactive; inhibition [9]: Active; IC50 [14]: 277 nM
5 | Cn1c(=O)n(-c2ccc(C(C)(C)C#N)cc2)c2c3cc(-c4cnc5ccccc5c4)ccc3ncc21 [DACTOLISIB] |  |  |  |  | IC50 [11]: 1000 nM
6 | Cn1cnc2c(F)c(Nc3ccc(Br)cc3Cl)c(C(=O)NOCCO)cc21 [SELUMETINIB] |  | > 10000 | 100 |  | IC50 [2]: 64.2 nM; IC50 [6]: 15 nM; IC50 [8]: 117 nM
7 | C=CC(=O)Nc1ccccc1Sc1nc(Nc2ccc(N3CCN(C)CC3)cc2)ncc1Cl | 83 | 763 | 962 | 838 | 
8 | C=CC(=O)Nc1cc(NC(C)=O)ccc1Nc1nc(Nc2ccc(N3CCN(C)CC3)cc2)ncc1Cl | 1640 | 3730 | 1350 |  | 
9 | C=CC(=O)Oc1ccccc1Nc1nc(Nc2cccc(N3CCOCC3)c2)ncc1Cl | 3.2 | 839 |  |  | inhibition [9]: Active
10 | C=CC(=O)Nc1ccccc1Oc1nc(Nc2ccc(N3CCN(C)CC3)cc2)ncc1C1CC1 | 57 | 1190 | 181 | 1340 | 
11 | C=CC(=O)Nc1ccccc1Oc1nc(Nc2cnn(C3CCOCC3)c2)ncc1Cl | 4.6 | 719 | 69 |  | 
12 | C=CC(=O)Nc1ccccc1Oc1nc(Nc2ccc(N3CCN(C)CC3)cc2)nc(N)c1Cl | 2750 | 3530 |  |  | 
13 | C=CC(=O)Oc1ccccc1Nc1nc(Nc2cccc(N3CCN(C(C)=O)CC3)c2)ncc1Cl | 1.7 | 460 | 280 |  | 

Second part, led by results:

Row | IC50 [1] [nM] | IC50 [5] [nM] | IC50 [10] [nM] | IC50 [12] [nM] | Compound | further results
14 | 1630 | 9 |  |  | CCC(=O)Nc1ccccc1Nc1nc(Nc2ccc(N3CCN(C)CC3)cc2)ncc1Cl | IC50 [2]: 73 nM; IC50 [3]: 263 nM; IC50 [4]: 426 nM; IC50 [6]: 247 nM; IC50 [7]: 363 nM; IC50 [8]: 54 nM; inhibition [9]: inactive
15 | 75 | 310 | 57 | 476 | C=CC(=O)Nc1ccccc1Oc1nc(Nc2ccc(N3CCN(C)CC3)cc2)ncc1OC | 
16 | 92 | 357 | 113 | 385 | C=CC(=O)Nc1ccccc1Oc1nc(Nc2ccc(N3CCN(C)CC3)cc2)ncc1C | 
17 | 950 | 1400 |  | 1930 | C=CC(=O)Nc1ccccc1Oc1ccnc(Nc2ccc(N3CCN(C)CC3)cc2)n1 | 
18 | 3.3 | 555 | 44 | 234 | C=CC(=O)Oc1ccccc1Nc1nc(Nc2ccc(N3CCN(C)CC3)cc2)ncc1Cl | 
19 | 3010 |  | 905 | 3270 | C=CC(=O)Nc1ccccc1-n1ccc2cnc(Nc3ccc(N4CCN(C)CC4)cc3)nc21 | IC50 [13]: 2040 nM
